Experimental data reported in ChEMBL document CHEMBL1123302, “Antagonists of substance P. Further modifications of substance P antagonists obtained by replacing either positions 7, 9 or 7, 8 and 11 of SP with D-amino acid residues” (J Med Chem, 1986).

How the values were obtained:
Substance-P receptor = Substance-P receptor (Rattus norvegicus, UniProt P14600); test: Histamine releasing activity of Substance P from isolated rat peritoneal mast cells; format: functional
In short: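 Histamine release from isolated rat peritoneal mast cells, method of Fretwell et al. Dose-response curves were built over a range of concentrations, and EC50 values were calculated from the curves.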

[1] = target: Substance-P receptor (Rattus norvegicus) (UniProt P14600); test: Antagonistic activity against Substance P receptor in rat spinal cord at concentration of 50 uM.
Sequence of Substance-P receptor (Rattus norvegicus) (P14600 whole entry, looked up): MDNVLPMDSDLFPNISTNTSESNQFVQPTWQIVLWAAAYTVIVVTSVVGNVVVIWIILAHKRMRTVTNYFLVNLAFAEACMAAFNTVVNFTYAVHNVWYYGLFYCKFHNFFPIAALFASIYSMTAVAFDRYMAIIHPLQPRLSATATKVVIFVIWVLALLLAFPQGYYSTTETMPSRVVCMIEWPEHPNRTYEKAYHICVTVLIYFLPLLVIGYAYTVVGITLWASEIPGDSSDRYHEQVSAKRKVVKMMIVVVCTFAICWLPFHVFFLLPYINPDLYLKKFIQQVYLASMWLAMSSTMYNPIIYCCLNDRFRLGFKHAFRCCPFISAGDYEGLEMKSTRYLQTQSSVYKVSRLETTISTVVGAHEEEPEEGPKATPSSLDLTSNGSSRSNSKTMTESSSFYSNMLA

[2] = tested on: muscarinic acetylcholine receptor (Rattus norvegicus); test: Antagonistic activity against Carbachol receptor in rat spinal cord at concentration of 10 uM.
[3] = tested on: muscarinic acetylcholine receptor (Rattus norvegicus); test: Antagonistic activity against Carbachol receptor in rat spinal cord at concentration of 50 uM.
[4] = target: Substance-P receptor (Rattus norvegicus) (UniProt P14600); test: Antagonistic activity against Substance P(6-11) receptor in rat spinal cord at concentration of 50 uM.
[5] = target: Substance-P receptor (Cavia porcellus) (UniProt P30547); test: In vitro inhibition of substance P (6-11) hexapeptide induced contractions of the guinea pig ileum at 5 uM.; format: tissue-based
Sequence of Substance-P receptor (Cavia porcellus) (P30547 whole entry): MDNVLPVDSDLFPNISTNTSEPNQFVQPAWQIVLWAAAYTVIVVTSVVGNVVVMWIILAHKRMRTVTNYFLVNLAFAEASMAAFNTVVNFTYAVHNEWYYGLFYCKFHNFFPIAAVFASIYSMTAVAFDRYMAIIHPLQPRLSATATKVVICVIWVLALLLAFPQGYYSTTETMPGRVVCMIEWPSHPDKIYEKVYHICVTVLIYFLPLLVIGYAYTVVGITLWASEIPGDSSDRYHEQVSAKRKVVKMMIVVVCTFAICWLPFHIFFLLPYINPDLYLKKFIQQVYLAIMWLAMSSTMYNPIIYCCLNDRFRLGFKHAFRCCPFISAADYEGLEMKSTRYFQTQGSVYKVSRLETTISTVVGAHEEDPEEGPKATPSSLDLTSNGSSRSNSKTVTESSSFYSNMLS
In short: (§1)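 Agonist (SP or SP(6-11)-hexapeptide) dose-response curves on a 3-min cycle with 1-min contact, then washout. Dose ratio = agonist EC50 with antagonist / EC50 alone. At least two preparations per compound; ratios below 2 taken as insignificant.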

[6] = target: Metabotropic glutamate receptor 3 (Rattus norvegicus) (UniProt P31422); test: Antagonistic activity against Glutamate receptor in rat spinal cord at concentration of 50 uM.; format: functional, tissue-based
Sequence of Metabotropic glutamate receptor 3 (Rattus norvegicus) (P31422 23-879 limits assumed): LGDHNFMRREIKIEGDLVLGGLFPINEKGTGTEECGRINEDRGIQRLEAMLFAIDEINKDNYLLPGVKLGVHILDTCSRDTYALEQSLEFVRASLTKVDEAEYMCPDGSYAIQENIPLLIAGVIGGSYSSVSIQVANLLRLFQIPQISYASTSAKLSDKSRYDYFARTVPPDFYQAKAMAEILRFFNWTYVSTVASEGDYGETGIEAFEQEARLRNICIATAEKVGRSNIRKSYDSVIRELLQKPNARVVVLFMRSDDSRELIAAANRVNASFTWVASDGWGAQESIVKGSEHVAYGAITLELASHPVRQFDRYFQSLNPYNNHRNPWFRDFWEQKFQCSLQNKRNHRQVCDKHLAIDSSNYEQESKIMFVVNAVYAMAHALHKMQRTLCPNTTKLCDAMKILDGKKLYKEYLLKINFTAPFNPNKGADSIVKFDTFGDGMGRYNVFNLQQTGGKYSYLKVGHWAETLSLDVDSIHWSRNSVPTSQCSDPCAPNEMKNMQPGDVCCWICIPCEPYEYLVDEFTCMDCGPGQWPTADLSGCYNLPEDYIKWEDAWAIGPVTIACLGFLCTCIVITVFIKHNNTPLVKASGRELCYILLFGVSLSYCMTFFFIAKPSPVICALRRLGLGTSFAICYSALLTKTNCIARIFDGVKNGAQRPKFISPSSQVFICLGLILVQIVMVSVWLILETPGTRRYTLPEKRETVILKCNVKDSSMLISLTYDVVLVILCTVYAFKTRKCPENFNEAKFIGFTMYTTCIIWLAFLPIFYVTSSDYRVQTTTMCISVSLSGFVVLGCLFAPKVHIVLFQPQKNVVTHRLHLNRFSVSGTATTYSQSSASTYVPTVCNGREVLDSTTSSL
In short: (§2)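 Neonatal rat spinal cord, hemisected sagittally, superfused at 1 mL/min with oxygenated Krebs-Henseleit medium containing 0.5% urethane at room temperature. Agonists were given in 2-mL doses in the superfusate. Antagonist was superfused continuously for at least 15 min before agonist retesting. Read-out was ventral root depolarization (DC potential, ventral root vs cord body), measured as amplitude and area of response.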

[7] = target: Substance-P receptor (Cavia porcellus) (UniProt P30547); test: Antagonistic activity against Substance P(6-11) receptor in guinea pig ileum at concentration of 1 uM.; format: functional, tissue-based
In short: (§3)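 Distal ileum from Dunkin-Hartley guinea pigs (300-350 g, both sexes), held in a 5-mL bath of Krebs solution at 37 °C gassed with 95% O2/5% CO2. Agonist dose-response curves ran on a 3-min cycle with 1-min contact, then washout. Dose ratio = agonist EC50 with antagonist / EC50 alone. At least two preparations per compound; ratios below two were taken as insignificant.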

[8] = target: Substance-P receptor (Cavia porcellus) (UniProt P30547); test: In vitro inhibition of substance P induced contractions of the guinea pig ileum at 5 uM.; format: tissue-based; in short: as §1
[9] = target: Metabotropic glutamate receptor 3 (Rattus norvegicus) (UniProt P31422); test: Antagonistic activity against Glutamate receptor in rat spinal cord at concentration of 10 uM.; format: functional, tissue-based; in short: as §2
[10] = target: Substance-P receptor (Rattus norvegicus) (UniProt P14600); test: Antagonistic activity against Substance P receptor in rat spinal cord at concentration of 10 uM.
[11] = target: Substance-P receptor (Rattus norvegicus) (UniProt P14600); test: Antagonistic activity against Substance P(6-11) receptor in rat spinal cord at concentration of 10 uM.
[12] = target: Substance-P receptor (Cavia porcellus) (UniProt P30547); test: Antagonistic activity against Substance P receptor in guinea pig ileum at concentration of 1 uM.; format: functional, tissue-based; in short: as §3
[13] = target: Substance-P receptor (Cavia porcellus) (UniProt P30547); test: In vitro inhibition of substance P induced contractions of the guinea pig ileum at 10 uM.; format: tissue-based; in short: as §1
[14] = target: Metabotropic glutamate receptor 3 (Rattus norvegicus) (UniProt P31422); test: Antagonistic activity against Glutamate receptor in rat spinal cord at concentration of 25 uM.; format: functional, tissue-based; in short: as §2
[15] = target: Substance-P receptor (Rattus norvegicus) (UniProt P14600); test: Antagonistic activity against Substance P receptor in rat spinal cord at concentration of 25 uM.
[16] = target: Substance-P receptor (Rattus norvegicus) (UniProt P14600); test: Antagonistic activity against Substance P(6-11) receptor in rat spinal cord at concentration of 25 uM.
[17] = target: Substance-P receptor (Cavia porcellus) (UniProt P30547); test: In vitro inhibition of substance P (6-11) hexapeptide induced contractions of the guinea pig ileum at 10 uM.; format: tissue-based; in short: as §1
[18] = target: Metabotropic glutamate receptor 3 (Rattus norvegicus) (UniProt P31422); test: Antagonistic activity against Glutamate receptor in rat spinal cord at concentration of 5 uM.; format: functional, tissue-based; in short: as §2
[19] = target: Substance-P receptor (Rattus norvegicus) (UniProt P14600); test: Antagonistic activity against Substance P receptor in rat spinal cord at concentration of 5 uM.
[20] = target: Substance-P receptor (Rattus norvegicus) (UniProt P14600); test: Antagonistic activity against Substance P(6-11) receptor in rat spinal cord at concentration of 5 uM.
[21] = target: Metabotropic glutamate receptor 3 (Rattus norvegicus) (UniProt P31422); test: Antagonistic activity against Glutamate receptor in rat spinal cord at concentration of 5.0 uM.; format: functional, tissue-based; in short: as §2
[22] = target: Metabotropic glutamate receptor 3 (Rattus norvegicus) (UniProt P31422); test: Antagonistic activity against Glutamate receptor in rat spinal cord at concentration of 10.0 uM.; format: functional, tissue-based; in short: as §2
[23] = target: Metabotropic glutamate receptor 3 (Rattus norvegicus) (UniProt P31422); test: Antagonistic activity against Glutamate receptor in rat spinal cord at concentration of 1.0 uM.; format: functional, tissue-based; in short: as §2
[24] = target: Metabotropic glutamate receptor 3 (Rattus norvegicus) (UniProt P31422); test: Antagonistic activity against Glutamate receptor in rat spinal cord at concentration of 0.5 uM.; format: functional, tissue-based; in short: as §2

Sequence of Substance-P receptor (P14600 whole entry): as the sequence (P14600 whole entry, looked up) above

SMILES	IC50 (Substance-P receptor)	Change in amplitude response [4]	Activity [5]	Change in amplitude response [6]	Activity [8]	Activity [13]	Activity [17]	also measured
COC(=O)[C@@H](CCSC)NC(=O)[C@@H](CC(C)C)SCCNC(=O)[C@@H](Cc1ccccc1)NC(=O)[C@@H](Cc1ccccc1)NC(=O)[C@H](CCC(N)=O)NC(=O)[C@H](CCC(N)=O)NC(=O)[C@H]1CCCN1C(=O)[C@H](CCCCNC(=O)OCc1ccccc1)NC(=O)[C@H]1CCCN1C(=O)[C@H](CCCN=C(N)N)NC(=O)OCc1ccccc1	25 µM	–	–	–	–	–	–	–
COC(=O)[C@@H](CCSC)NC(=O)[C@H](CC(C)C)SCCNC(=O)[C@@H](Cc1ccccc1)NC(=O)[C@@H](Cc1ccccc1)NC(=O)[C@H](CCC(N)=O)NC(=O)[C@H](CCC(N)=O)NC(=O)[C@H]1CCCN1C(=O)[C@H](CCCCNC(=O)OCc1ccccc1)NC(=O)[C@H]1CCCN1C(=O)[C@H](CCCNC(=N)N)NC(=O)OCc1ccccc1	33 µM	–	–	–	–	–	–	–
COC(=O)[C@H](CCSC)NC(=O)[C@H](CC(C)C)NC(=O)[C@@H](Cc1c[nH]c2ccccc12)NC(=O)[C@H](Cc1ccccc1)NC(=O)[C@@H](Cc1ccccc1)NC(=O)[C@H](CCCN=C(N)N)NC(=O)[C@H](CC(N)=O)NC(=O)OC(C)(C)C	500 µM	-79%	16 dose ratio	11%	2.1 dose ratio	–	–	Change in amplitude response [1]: -17%; Change in amplitude response [2]: -26%; Change in amplitude response [3]: -40%; Activity [7]: 4.4 dose ratio; Change in amplitude response [9]: -3%; Change in amplitude response [10]: 15%; Change in amplitude response [11]: -56%; Activity [12]: < 2 dose ratio
COC(=O)[C@@H](CCSC)NC(=O)[C@H](CC(C)C)SCCNC(=O)[C@@H](Cc1ccccc1)NC(=O)[C@H](Cc1ccccc1)NC(=O)[C@H](CCC(N)=O)NC(=O)[C@H](CCC(N)=O)NC(=O)[C@H]1CCCN1C(=O)[C@H](CCCCNC(=O)OCc1ccccc1)NC(=O)[C@H]1CCCN1C(=O)[C@H](CCCN=C(N)N)NC(=O)OCc1ccccc1	–	–	21.6 dose ratio	-5%	4.5 dose ratio	15.2 dose ratio	49.3 dose ratio	Change in amplitude response [18]: 5%
COC(=O)[C@@H](CCSC)NC(=O)C(CC(C)C)SCCNC(=O)[C@H](Cc1ccccc1)NC(=O)[C@@H](Cc1ccccc1)NC(=O)[C@H](CCC(N)=O)NC(=O)[C@H](CCC(N)=O)NC(=O)C1CCCN1C(=O)OC(C)(C)C (stereo in doubt)	–	-80%	< 2 dose ratio	-50%	< 2 dose ratio	< 2 dose ratio	< 2 dose ratio	Change in amplitude response [1]: -62%; Change in amplitude response [19]: 42%; Change in amplitude response [20]: -7%
COC(=O)[C@@H](CCSC)NC(=O)[C@H](CC(C)C)N(C)C(=O)CN(C)C(=O)[C@H](Cc1ccccc1)NC(=O)[C@@H](Cc1ccccc1)NC(=O)[C@H](CCC(N)=O)NC(=O)[C@H](CCC(N)=O)NC(=O)C1CCCN1C(=O)[C@H](CCCCNC(=O)OCc1ccccc1)NC(=O)C1CCCN1C(=O)[C@H](CCCN=C(N)N)NC(=O)OCc1ccccc1 (stereo in doubt)	–	–	–	–	–	–	–	Change in amplitude response [21]: 0%; Change in amplitude response [22]: -35%; Change in amplitude response [23]: 0%; Change in amplitude response [24]: 6%
COC(=O)[C@@H](CCSC)NC(=O)[C@H](CC(C)C)NC(=O)CN(C)C(=O)[C@H](Cc1ccccc1)NC(=O)[C@@H](Cc1ccccc1)NC(=O)[C@H](CCC(N)=O)NC(=O)[C@H](CCC(N)=O)NC(=O)C1CCCN1C(=O)OC(C)(C)C (stereo in doubt)	–	-57%	< 2 dose ratio	-4%	< 2 dose ratio	< 2 dose ratio	< 2 dose ratio	Change in amplitude response [1]: -12%; Change in amplitude response [15]: 7%; Change in amplitude response [16]: -29%
COC(=O)[C@@H](CCSC)NC(=O)[C@H](CC(C)C)NC(=O)CN(C)C(=O)[C@H](Cc1ccccc1)NC(=O)[C@@H](Cc1ccccc1)NC(=O)[C@H](CCC(N)=O)NC(=O)[C@H](CCC(N)=O)NC(=O)C1CCCN1C(=O)[C@H](CCCCNC(=O)OCc1ccccc1)NC(=O)C1CCCN1C(=O)[C@H](CCCN=C(N)N)NC(=O)OCc1ccccc1 (stereo in doubt)	–	–	–	-36%	–	–	–	Change in amplitude response [14]: -24%; Change in amplitude response [18]: -15%
COC(=O)[C@@H](CCSC)NC(=O)[C@H](CC(C)C)SCCNC(=O)[C@H](Cc1ccccc1)NC(=O)[C@@H](Cc1ccccc1)NC(=O)[C@H](CCC(N)=O)NC(=O)[C@H](CCC(N)=O)NC(=O)C1CCCN1C(=O)OC(C)(C)C (stereo in doubt)	–	-74%	3 dose ratio	-43%	< 2 dose ratio	2.3 dose ratio	10 dose ratio	Change in amplitude response [1]: -54%; Change in amplitude response [19]: 40%; Change in amplitude response [20]: -28%

The next lines start with results.

IC50 (Substance-P receptor)	Change in amplitude response [4]	Activity [5]	Change in amplitude response [6]	Activity [8]	Activity [13]	Activity [17]	SMILES	also measured
0.5 µM	–	–	–	–	–	–	CSCC[C@H](NC(=O)[C@H](CC(C)C)NC(=O)[C@@H](Cc1c[nH]c2ccccc12)NC(=O)[C@H](Cc1ccccc1)NC(=O)[C@@H](Cc1ccccc1)NC(=O)[C@H](CCCNC(=N)N)NC(=O)[C@H](CC(N)=O)NC(=O)[C@@H]1CCCN1C(=O)[C@H](CCCCNC(=O)OCc1ccccc1)NC(=O)[C@H]1CCCN1C(=O)[C@H](CCCNC(=N)N)NC(=O)OCc1ccccc1)C(N)=O	–
–	-75%	–	–	–	10.5 dose ratio	–	COC(=O)[C@@H](CCSC)NC(=O)[C@H](CC(C)C)NC(=O)CNC(=O)[C@@H](Cc1c[nH]c2ccccc12)NC(=O)[C@@H](Cc1c[nH]c2ccccc12)NC(=O)[C@H](CCC(N)=O)NC(=O)[C@H](CCC(N)=O)NC(=O)[C@@H]1CCCN1C(=O)[C@H](CCCCNC(=O)OCc1ccccc1)NC(=O)[C@@H]1CCCN1C(=O)[C@H](CCCN=C(N)N)NC(=O)OCc1ccccc1	Change in amplitude response [2]: -6%; Change in amplitude response [14]: -13%; Change in amplitude response [3]: -24%; Change in amplitude response [9]: -3%; Change in amplitude response [10]: 19%; Change in amplitude response [11]: -33%; Change in amplitude response [15]: 18%; Change in amplitude response [16]: -77%
4 µM	–	–	–	–	–	–	CSCCC(NC(=O)C(CC(C)C)NC(=O)[C@@H](Cc1c[nH]c2ccccc12)NC(=O)[C@H](Cc1ccccc1)NC(=O)[C@@H](Cc1c[nH]c2ccccc12)NC(=O)[C@H](CCC(N)=O)NC(=O)[C@H](CCC(N)=O)NC(=O)[C@@H]1CCCN1C(=O)[C@H](CCCCN)NC(=O)[C@H]1CCCN1C(=O)[C@@H](N)CCCNC(=N)N)C(N)=O (stereo in doubt)	–
–	–	7.2 dose ratio	–	6.2 dose ratio	9.8 dose ratio	10.7 dose ratio	COC(=O)[C@@H](CCSC)NC(=O)C(CC(C)C)NC(=O)[C@@H](Cc1c[nH]c2ccccc12)NC(=O)[C@H](Cc1c[nH]c2ccccc12)NC(=O)[C@@H](Cc1c[nH]c2ccccc12)NC(=O)[C@H](CCC(N)=O)NC(=O)[C@H](CCC(N)=O)NC(=O)[C@@H]1CCCN1C(=O)[C@H](CCCCNC(=O)OCc1ccccc1)NC(=O)[C@@H]1CCCN1C(=O)[C@H](CCCN=C(N)N)NC(=O)OCc1ccccc1 (stereo in doubt)	–
–	–	< 2 dose ratio	–	< 2 dose ratio	< 2 dose ratio	< 2 dose ratio	COC(=O)[C@H](CCSC)NC(=O)[C@H](CC(C)C)NC(=O)[C@@H](Cc1c[nH]c2ccccc12)NC(=O)[C@H](Cc1ccccc1)NC(=O)[C@@H](Cc1ccccc1)NC(=O)[C@H](CCCCN)NC(=O)[C@H](CC(N)=O)NC(=O)C1CCCN1C(=O)[C@H](CCCCN)NC(=O)C1CCCN1C(=O)[C@@H](N)CCCN=C(N)N (stereo in doubt)	Change in amplitude response [9]: 8%; Change in amplitude response [10]: 9%; Change in amplitude response [11]: -54%
